EBI2 antag: EBI2 (human) antagonism; EBI2 beta-arrestin recruitment, luminescence, 7a,25-OHC stimulated; AID 651636; inhibition, % at 5 µM; P32249; 360,000 compounds, 0.81% hits; in the data active means inhibition above about 38%;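 further: enzyme fragment complementation signal reports receptor beta-arrestin coupling in cells; 0% = agonist plus DMSO wells and 100% = wells without agonist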
CCR6 antagonist: antagonists of human CCR6 receptor; P51684; AID 493098; CHO-K1 CCR6 PathHunter beta-arrestin, luminescence, CCL20-stimulated; inhibition, % at 20 µM; 340,000 compounds, 0.49% hits;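 active means compounds whose inhibition of the agonist-driven luminescence signal at 20 µM reaches about 50%, limit read from the data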;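 further: cells stimulated with CCL20 at 14 nM final; plate controls were DMSO with CCL20 for no effect and DMSO without agonist for full effect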
Target sequence (P51684 whole entry, looked up): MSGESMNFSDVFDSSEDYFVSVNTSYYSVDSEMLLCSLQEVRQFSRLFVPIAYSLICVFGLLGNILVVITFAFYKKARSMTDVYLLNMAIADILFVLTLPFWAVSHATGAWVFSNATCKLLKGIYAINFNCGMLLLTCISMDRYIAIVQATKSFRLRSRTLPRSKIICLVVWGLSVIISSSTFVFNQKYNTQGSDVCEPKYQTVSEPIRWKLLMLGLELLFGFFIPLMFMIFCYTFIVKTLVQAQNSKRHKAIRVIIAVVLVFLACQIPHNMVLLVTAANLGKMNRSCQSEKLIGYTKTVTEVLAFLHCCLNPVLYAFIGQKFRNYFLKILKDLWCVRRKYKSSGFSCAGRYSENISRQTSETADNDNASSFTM
CXCR6 inh: CXCR6 (human) receptor inhibition; inhibition, % at 20 µM; O00574; CHO-K1 PathHunter CXCR6 beta-arrestin, luminescence; 360,000 compounds, 0.36% hits; in the data active means inhibition above about 34%, passing the limit was not always enough;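 further: antagonist mode with CXCL16 agonist at 10 nM final; 0% = 10 nM CXCL16 with DMSO and 100% = unstimulated wells without agonist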
Target sequence (O00574 whole entry, looked up): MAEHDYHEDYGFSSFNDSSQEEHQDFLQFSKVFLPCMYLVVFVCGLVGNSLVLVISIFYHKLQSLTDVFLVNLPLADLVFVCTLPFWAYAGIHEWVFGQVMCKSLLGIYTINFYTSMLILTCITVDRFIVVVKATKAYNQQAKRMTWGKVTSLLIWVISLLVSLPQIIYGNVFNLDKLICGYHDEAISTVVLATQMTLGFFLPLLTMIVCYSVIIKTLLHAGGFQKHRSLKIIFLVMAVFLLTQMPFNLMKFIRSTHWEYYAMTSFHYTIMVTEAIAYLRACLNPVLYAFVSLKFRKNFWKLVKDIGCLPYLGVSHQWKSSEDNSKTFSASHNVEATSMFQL
APJ antagonist: APJ receptor antagonism | 330,000 compounds, 0.32% hits | CHO-K1 APJ beta-arrestin complementation, luminescence | AID 2521 | inhibition, % at 20 µM | P35414;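 active means inhibition above about 40% at 20 µM, limit read from the data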;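 further: cells challenged with 10 nM apelin-13 agonist together with compound; plate controls were apelin-13 plus DMSO wells for no effect and DMSO wells lacking apelin-13 for full effect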
APJ ag: activates the human apelin receptor APJ; P35414; CHO-K1 APJ PathHunter beta-arrestin, luminescence; 0% DMSO wells, 100% apelin; activation, % at 20 µM; 330,000 compounds, 0.11% hits; AID 2520;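 active means activation more than six SD over the plate average, tested at 20 µM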;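 further: 0% = DMSO alone and 100% = apelin-13 at 10 nM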
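assay system = CHO-K1 APJ beta-arrestin complementation cell line | input = cell density 1000 per well | dosing = compound 20 µM once, DMSO 1% | timing = compound 90 min 25 °C, reagent 1 h | measured by = luminescence from split beta-galactosidase complementation, Galacton Star/Emerald II substrate | read-out basis = APJ agonist activity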
CXCR6 antag conf: confirmation of human CXCR6 receptor antagonists; inhibition, % at 20 µM; shares compounds with CXCR6 inh; AID 602409; 700 compounds, 65% hits; CHO-K1 CXCR6 PathHunter beta-arrestin, luminescence;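 active means mean inhibition over four retests above 40%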;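 further: receptor stimulated with 10 nM CXCL16 agonist; beta-galactosidase fragment complementation upon beta-arrestin recruitment to receptor; plate controls were CXCL16 plus DMSO for no effect and DMSO without CXCL16 for full effect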
EBI2 antag conf: confirmation of human EBI2 receptor antagonists. 2,400 compounds, 29% hits. shares compounds with EBI2 antag. EBI2 beta-arrestin luminescence, 7a,25-OHC antagonism. inhibition, % at 5 µM;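 active means inhibition of at least 50%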
EBI2 ag: counter-screen for EBI2 antagonists: EBI2 agonist activity. 2,400 tested, under 10 active. EBI2-expressing cells, agonist mode, luminescence, 60 min; 0% vehicle, 100% 7α,25-dihydroxycholesterol control. activation, % at 5 µM. shares compounds with EBI2 antag;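 active means activation of at least 50%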
bGal cs: inhibits E. coli beta-galactosidase, counter-screen for EBI2 antagonists | shares compounds with EBI2 antag | purified beta-galactosidase, luminescent Galacton Star, 15 min | inhibition, % at 5 µM | 2,400 compounds, 1% hits | AID 652176;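 active means replicate-average signal at least 3 plate SD below neutral wells, shown as high inhibition, flagging enzyme-inhibiting false positives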;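 further: 0% = DMSO wells with enzyme and 100% = wells lacking enzyme; higher means stronger loss of beta-gal luminescence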
An asterisk follows results filed as active; nt = not tested or not shown. Shown are actives, neighbours in structure and some others; about 1.5% of the full set was active somewhere.

SMILES	EBI2 antag	CCR6 antagonist	CXCR6 inh	APJ antagonist	APJ ag	CXCR6 antag conf	others
Cc1ccc(-c2cc(C(=O)Nc3ccccc3C(N)=O)c3ccccc3n2)o1	11	18	47*	28	-5	1
COc1cccc(-c2nnc(NC(=O)c3ccc(Cl)s3)o2)c1	-6	nt	55*	20	-4	46*
Cc1cc(C)nc(N/N=C/C2=C(O)CC(c3ccc(F)cc3)CC2=O)n1 (configuration not stated)	57*	78*	60*	23	-13	26	EBI2 antag conf=67*;EBI2 ag=-5;bGal cs=-5
Cc1ccc(N2CC(C(=O)Nc3cc(C)ccc3F)CC2=O)cc1 (configuration not stated)	53*	8	2	-3	-4	nt	EBI2 antag conf=41;EBI2 ag=1;bGal cs=1
CCOC(=O)[C@@H]1[C@H]2COc3cc(OC)ccc3[C@@H]2N2C(=O)N(c3ccc(F)cc3)C(=O)[C@]12C	-6	6	7	14	6	nt
COC(=O)c1cc(=O)n(-c2ccc(F)cc2)c(=Nc2ccc(F)cc2)s1	16	21	14	12	-1	nt
CCc1ccc(N(CC(=O)N2CCOCC2)S(C)(=O)=O)cc1	2	-2	-3	10	-2	nt
COc1ccc(-n2nnnc2C(c2cccc3ccccc23)N2CCN(C/C=C/c3ccccc3)CC2)cc1 (configuration not stated)	63*	nt	13	nt	nt	nt	EBI2 antag conf=32;EBI2 ag=1;bGal cs=2
COc1ccc(OCCNc2cc(N3CCOCC3)ccc2[N+](=O)[O-])cc1	30	19	18	-1	0	nt
Cc1cc(/C=C(\C#N)C(=O)NCCc2c[nH]c3ccccc23)c(C)n1C	11	19	12	2	-1	nt
CCn1nc(NC(C)=O)c2cc3ccc(C)cc3nc21	2	-5	44*	3	0	6
CCc1ccc2oc(C(=O)N3CCN(c4ccc(OC)cc4)CC3)cc(=O)c2c1	91*	11	0	15	-2	nt	EBI2 antag conf=83*;EBI2 ag=3;bGal cs=3
COc1ccc([C@H]2CC(=O)C=C(c3cccc(OC)c3OC)C2)cc1OC	3	-2	-10	8	0	nt
CCc1cc(-c2cnnn2Cc2ccccc2)ccc1-c1cn(CC(C)C)nn1	5	nt	60*	nt	nt	8
C=CCOC(=O)C1=C[C@@H](c2cn(C(C)=O)c3ccccc23)C[C@@H](OCc2ccc(CO)cc2)O1	7	21	3	5	-5	nt
Cc1cccc(Cn2c(N3CCN(C)CC3)nc3c2c(=O)n(C)c(=O)n3C)c1	-1	7	7	-2	1	nt
COc1ccc2nc(C)cc(Nc3ccc(C)cc3)c2c1	16	12	58*	4	-2	1
Cc1ccc(F)cc1CNC(=O)C1CCC(=O)N(C2CC2)C1 (configuration not stated)	-8	-1	38*	-2	-6	-5
N#CC1(NC(=O)CN2CCc3ccccc3C2)CCCC1	8	1	1	13	-1	nt
CCCNC(=O)c1nnsc1S(=O)c1ccc(Cl)cc1 (configuration not stated)	8	97*	87*	40	-6	99*
CC1(C)Cc2ccccc2C(NNC(=O)c2ccccn2)=N1	-3	28	45*	22	-6	41*
COc1cc(-c2nnc(COc3ccc4cc(Br)ccc4c3)o2)cc(OC)c1OC	56*	8	3	15	-1	nt	EBI2 antag conf=14;EBI2 ag=1;bGal cs=1
O=C(Nc1ccccc1)c1ccc(Nc2c([N+](=O)[O-])cc([N+](=O)[O-])c3ccccc23)cc1	49*	84*	56*	75*	-10	67*	EBI2 antag conf=47;EBI2 ag=-1;bGal cs=23
CS(=O)(=O)N1CCCC(C(=O)NCCc2ccc(Cl)cc2)C1 (configuration not stated)	7	14	4	10	-2	nt
CC(=O)c1ccc(NC(=O)C(C)n2c3ccccc3c3nc(=O)cc(C)n32)cc1 (configuration not stated)	-2	8	-2	2	-1	nt
SMILES	EBI2 antag	CCR6 antagonist	CXCR6 inh	APJ antagonist	APJ ag	CXCR6 antag conf	others
COc1ccc(CCNC(=O)/C=C/c2cc(OC)c(OC)c(OC)c2)cc1OC	37*	8	-2	8	-3	nt	EBI2 antag conf=18;EBI2 ag=1;bGal cs=11
O=C(c1ccc(Cl)cc1)N1CCCC(C(=O)N2CCCCC2)C1 (configuration not stated)	-2	1	-14	7	-2	nt
O=C(Nc1ccc(Oc2ccccc2)cc1)c1csc([C@@H]2O[C@H](CO)[C@H](O)[C@H](O)[C@H]2O)n1	10	nt	48*	nt	nt	52*
Cc1cc(C)c(S(=O)(=O)N2CCN(C(=O)c3c(C)nn(-c4ccccc4)c3Cl)CC2)c(C)c1	-7	2	-1	nt	nt	nt
COc1cccc(-c2c(C#N)c(N)nc3c2c(C)nn3-c2ccccc2)c1O	-1	27	13	9	-3	nt
Cc1nnc(NC(=O)c2cc(-c3ccncc3)nc3c(C)cccc23)s1	-5	-2	45*	-35	12	21
Cc1ccc(/C=C/c2ccc3cccc(O)c3n2)s1	0	52*	36*	-23	1	38
O=C(C#Cc1ccccc1)c1ccccc1	24	nt	71*	nt	nt	72*
COc1ccc(OCC(=O)OCC(=O)NC2CC2)cc1	-8	12	-6	0	-3	nt
Cc1cnc(C(=O)Nc2cccc3cccnc23)cn1	12	56*	51*	nt	nt	40
CCN1C(c2ccccc2)=C(c2ccccc2)S/C1=C/C=C1\SC(=S)N(C)C1=O	-5	-74	-16	nt	nt	nt
O=C(CCCn1cnc([N+](=O)[O-])n1)Nc1cccc(O)c1	-6	-13	-18	-22	5	nt
C=CCN(C(=O)C1CSC2(C)CCC(=O)N12)c1nc(-c2ccccc2)cs1 (configuration not stated)	48*	11	11	27	0	nt	EBI2 antag conf=64*;EBI2 ag=-1;bGal cs=-19
COc1cc(C(=O)NCC(c2ccco2)N2CCc3ccccc3C2)cc(OC)c1OC (configuration not stated)	2	9	44*	-50	0	54*
O=[N+]([O-])c1ccc(NNS(=O)(=O)c2cc(Cl)ccc2Cl)nc1	-20	22	6	-32	6	nt

Assay outcomes deposited in PubChem by Sanford-Burnham Center for Chemical Genomics.
